Experimental data taken from ChEMBL document CHEMBL1153921, “Design, synthesis, and biological evaluation of novel 1-(1H-1,2,4-triazole-1-yl)-2-(2,4-difluorophenyl)-3-substituted benzylamino-2-propanols” (2009).
≈ marks a conversion by molar mass, not a printed value.

What was measured:
Type in all cases: functional
[1] = tested on: Candida albicans; experiment: Antimicrobial activity against Candida albicans by micro-broth dilution method
Outline: (§1)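 ATCC standard strains. Broth microdilution in 96-well plates following NCCLS M27-A2 (reference broth dilution method for yeasts). Endpoint is MIC80, the lowest concentration giving 80% growth inhibition. Marketed reference antifungals ran alongside as positive controls.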

[2] = tested on: Candida tropicalis; experiment: Antimicrobial activity against Candida tropicalis by micro-broth dilution method
Outline: (§2)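 Clinical isolates. Tested by broth microdilution in 96-well plates following NCCLS M27-A2. MIC80, the minimum concentration inhibiting growth by 80%, was recorded. Marketed reference antifungals were included as positive controls.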

[3] = tested on: Aspergillus fumigatus; experiment: Antimicrobial activity against Aspergillus fumigatus by micro-broth dilution method; outline: as §2
[4] = tested on: Trichophyton rubrum; experiment: Antimicrobial activity against Trichophyton rubrum by micro-broth dilution method; outline: as §2
[5] = tested on: Nannizzia gypsea; experiment: Antimicrobial activity against Microsporum gypseum by micro-broth dilution method; outline: as §2
[6] = tested on: Cryptococcus neoformans; experiment: Antimicrobial activity against Cryptococcus neoformans by micro-broth dilution method; outline: as §1
[7] = tested on: Pichia kudriavzevii; experiment: Antimicrobial activity against Candida krusei by micro-broth dilution method; outline: as §2
[8] = tested on: Candida parapsilosis; experiment: Antimicrobial activity against Candida parapsilosis by micro-broth dilution method; conditions: Lodderomyces parapsilosis; outline: as §2

SMILES	MIC80 [1] [mg/L]	MIC80 [2] [mg/L]	MIC80 [3] [mg/L]	MIC80 [4] [mg/L]	MIC80 [5] [mg/L]	MIC80 [6] [mg/L]	MIC80 [7] [mg/L]	MIC80 [8] [mg/L]
CCCN(Cc1ccc([N+](=O)[O-])cc1)CC(O)(Cn1cncn1)c1ccc(F)cc1F (stereo unspecified)	0.0156 (≈ 0.0362 µM)	0.25 (≈ 0.579 µM)	64 (≈ 148 µM)	0.25 (≈ 0.579 µM)	0.0156 (≈ 0.0362 µM)	0.25 (≈ 0.579 µM)	0.0625 (≈ 0.145 µM)	0.0625 (≈ 0.145 µM)
CCCN(Cc1ccccc1C)CC(O)(Cn1cncn1)c1ccc(F)cc1F (stereo unspecified)	0.0625 (≈ 0.156 µM)	0.0625 (≈ 0.156 µM)	> 64	4 (≈ 9.99 µM)	0.0039 (≈ 0.00974 µM)	0.25 (≈ 0.624 µM)	0.0625 (≈ 0.156 µM)	0.0625 (≈ 0.156 µM)
CCCN(Cc1ccccc1Cl)CC(O)(Cn1cncn1)c1ccc(F)cc1F (stereo unspecified)	0.25 (≈ 0.594 µM)	0.25 (≈ 0.594 µM)	> 64	4 (≈ 9.5 µM)	0.0156 (≈ 0.0371 µM)	0.0625 (≈ 0.148 µM)	0.25 (≈ 0.594 µM)	0.25 (≈ 0.594 µM)
CC(C)N(Cc1cccc(F)c1)CC(O)(Cn1cncn1)c1ccc(F)cc1F (stereo unspecified)	0.0625 (≈ 0.155 µM)	0.0625 (≈ 0.155 µM)	64 (≈ 158 µM)	0.25 (≈ 0.618 µM)	0.0625 (≈ 0.155 µM)	0.0625 (≈ 0.155 µM)	0.0625 (≈ 0.155 µM)	0.0625 (≈ 0.155 µM)
CC(C)N(Cc1ccccc1Br)CC(O)(Cn1cncn1)c1ccc(F)cc1F (stereo unspecified)	0.25 (≈ 0.537 µM)	0.0625 (≈ 0.134 µM)	> 64	0.0625 (≈ 0.134 µM)	0.0156 (≈ 0.0335 µM)	0.25 (≈ 0.537 µM)	0.25 (≈ 0.537 µM)	0.0625 (≈ 0.134 µM)
CCCN(Cc1cccc(F)c1)CC(O)(Cn1cncn1)c1ccc(F)cc1F (stereo unspecified)	0.0156 (≈ 0.0386 µM)	0.25 (≈ 0.618 µM)	> 64	1 (≈ 2.47 µM)	0.0625 (≈ 0.155 µM)	0.0625 (≈ 0.155 µM)	0.0625 (≈ 0.155 µM)	0.0625 (≈ 0.155 µM)
CCCN(Cc1ccc(Cl)cc1Cl)CC(O)(Cn1cncn1)c1ccc(F)cc1F (stereo unspecified)	0.25 (≈ 0.549 µM)	4 (≈ 8.78 µM)	> 64	1 (≈ 2.2 µM)	0.0156 (≈ 0.0343 µM)	1 (≈ 2.2 µM)	1 (≈ 2.2 µM)	1 (≈ 2.2 µM)
CC(C)N(Cc1ccccc1)CC(O)(Cn1cncn1)c1ccc(F)cc1F (stereo unspecified)	0.0156 (≈ 0.0404 µM)	0.25 (≈ 0.647 µM)	64 (≈ 166 µM)	0.0625 (≈ 0.162 µM)	0.0156 (≈ 0.0404 µM)	0.25 (≈ 0.647 µM)	0.25 (≈ 0.647 µM)	0.0625 (≈ 0.162 µM)
CCCN(Cc1ccc(Cl)cc1)CC(O)(Cn1cncn1)c1ccc(F)cc1F (stereo unspecified)	0.0625 (≈ 0.148 µM)	0.25 (≈ 0.594 µM)	64 (≈ 152 µM)	1 (≈ 2.38 µM)	0.0625 (≈ 0.148 µM)	0.0625 (≈ 0.148 µM)	0.0625 (≈ 0.148 µM)	0.25 (≈ 0.594 µM)
CC(C)N(Cc1ccc(F)cc1)CC(O)(Cn1cncn1)c1ccc(F)cc1F (stereo unspecified)	0.0625 (≈ 0.155 µM)	0.25 (≈ 0.618 µM)	> 64	0.25 (≈ 0.618 µM)	0.0625 (≈ 0.155 µM)	0.0625 (≈ 0.155 µM)	0.0625 (≈ 0.155 µM)	0.0625 (≈ 0.155 µM)
CC(C)N(Cc1ccccc1Cl)CC(O)(Cn1cncn1)c1ccc(F)cc1F (stereo unspecified)	0.0625 (≈ 0.148 µM)	0.25 (≈ 0.594 µM)	> 64	0.25 (≈ 0.594 µM)	0.0625 (≈ 0.148 µM)	0.25 (≈ 0.594 µM)	0.0625 (≈ 0.148 µM)	0.25 (≈ 0.594 µM)
Cc1ccc(CN(CC(O)(Cn2cncn2)c2ccc(F)cc2F)C(C)C)cc1 (stereo unspecified)	1 (≈ 2.5 µM)	1 (≈ 2.5 µM)	64 (≈ 160 µM)	0.0625 (≈ 0.156 µM)	0.0625 (≈ 0.156 µM)	0.25 (≈ 0.624 µM)	0.25 (≈ 0.624 µM)	0.25 (≈ 0.624 µM)
CCCN(Cc1ccccc1)CC(O)(Cn1cncn1)c1ccc(F)cc1F (stereo unspecified)	0.0156 (≈ 0.0404 µM)	0.0625 (≈ 0.162 µM)	> 64	0.0625 (≈ 0.162 µM)	0.0156 (≈ 0.0404 µM)	0.0625 (≈ 0.162 µM)	0.0625 (≈ 0.162 µM)	0.0625 (≈ 0.162 µM)
CCCN(Cc1ccccc1F)CC(O)(Cn1cncn1)c1ccc(F)cc1F (stereo unspecified)	0.0156 (≈ 0.0386 µM)	0.0625 (≈ 0.155 µM)	> 64	1 (≈ 2.47 µM)	0.0156 (≈ 0.0386 µM)	0.25 (≈ 0.618 µM)	0.0625 (≈ 0.155 µM)	0.0625 (≈ 0.155 µM)
CC(C)N(Cc1ccc([N+](=O)[O-])cc1)CC(O)(Cn1cncn1)c1ccc(F)cc1F (stereo unspecified)	0.0156 (≈ 0.0362 µM)	0.25 (≈ 0.579 µM)	64 (≈ 148 µM)	0.25 (≈ 0.579 µM)	0.0156 (≈ 0.0362 µM)	0.25 (≈ 0.579 µM)	0.0625 (≈ 0.145 µM)	0.0625 (≈ 0.145 µM)
CC(C)N(Cc1ccc(Cl)cc1)CC(O)(Cn1cncn1)c1ccc(F)cc1F (stereo unspecified)	0.0625 (≈ 0.148 µM)	0.25 (≈ 0.594 µM)	1 (≈ 2.38 µM)	0.25 (≈ 0.594 µM)	0.0625 (≈ 0.148 µM)	0.25 (≈ 0.594 µM)	0.0625 (≈ 0.148 µM)	0.0625 (≈ 0.148 µM)
CC(C)N(Cc1ccc(Br)cc1)CC(O)(Cn1cncn1)c1ccc(F)cc1F (stereo unspecified)	0.0039 (≈ 0.00838 µM)	0.0625 (≈ 0.134 µM)	4 (≈ 8.6 µM)	0.0625 (≈ 0.134 µM)	0.0156 (≈ 0.0335 µM)	0.25 (≈ 0.537 µM)	0.25 (≈ 0.537 µM)	0.0625 (≈ 0.134 µM)
CC(C)N(Cc1cccc(Cl)c1)CC(O)(Cn1cncn1)c1ccc(F)cc1F (stereo unspecified)	0.0156 (≈ 0.0371 µM)	1 (≈ 2.38 µM)	> 64	0.25 (≈ 0.594 µM)	1 (≈ 2.38 µM)	1 (≈ 2.38 µM)	0.25 (≈ 0.594 µM)	0.25 (≈ 0.594 µM)
CCCN(Cc1ccc(F)cc1)CC(O)(Cn1cncn1)c1ccc(F)cc1F (stereo unspecified)	0.0625 (≈ 0.155 µM)	0.25 (≈ 0.618 µM)	> 64	1 (≈ 2.47 µM)	0.0039 (≈ 0.00964 µM)	0.0625 (≈ 0.155 µM)	0.0625 (≈ 0.155 µM)	0.0625 (≈ 0.155 µM)
CCCN(Cc1ccc(CC)cc1)CC(O)(Cn1cncn1)c1ccc(F)cc1F (stereo unspecified)	0.0156 (≈ 0.0376 µM)	0.25 (≈ 0.603 µM)	> 64	1 (≈ 2.41 µM)	0.25 (≈ 0.603 µM)	1 (≈ 2.41 µM)	1 (≈ 2.41 µM)	0.25 (≈ 0.603 µM)
CCCN(Cc1cccc(Cl)c1)CC(O)(Cn1cncn1)c1ccc(F)cc1F (stereo unspecified)	0.0625 (≈ 0.148 µM)	0.25 (≈ 0.594 µM)	> 64	4 (≈ 9.5 µM)	0.0625 (≈ 0.148 µM)	0.25 (≈ 0.594 µM)	0.25 (≈ 0.594 µM)	0.25 (≈ 0.594 µM)
CC(C)N(Cc1ccccc1F)CC(O)(Cn1cncn1)c1ccc(F)cc1F (stereo unspecified)	0.0625 (≈ 0.155 µM)	0.25 (≈ 0.618 µM)	> 64	1 (≈ 2.47 µM)	0.0625 (≈ 0.155 µM)	0.25 (≈ 0.618 µM)	0.25 (≈ 0.618 µM)	0.0625 (≈ 0.155 µM)
CCCN(Cc1ccc(C)cc1)CC(O)(Cn1cncn1)c1ccc(F)cc1F (stereo unspecified)	0.0625 (≈ 0.156 µM)	0.0625 (≈ 0.156 µM)	> 64	0.25 (≈ 0.624 µM)	0.0156 (≈ 0.039 µM)	0.25 (≈ 0.624 µM)	0.0625 (≈ 0.156 µM)	0.0625 (≈ 0.156 µM)
CCCN(Cc1ccccc1Br)CC(O)(Cn1cncn1)c1ccc(F)cc1F (stereo unspecified)	0.0625 (≈ 0.134 µM)	0.25 (≈ 0.537 µM)	> 64	1 (≈ 2.15 µM)	0.0625 (≈ 0.134 µM)	0.25 (≈ 0.537 µM)	0.25 (≈ 0.537 µM)	0.0039 (≈ 0.00838 µM)
CCCN(Cc1ccc(Br)cc1)CC(O)(Cn1cncn1)c1ccc(F)cc1F (stereo unspecified)	0.0625 (≈ 0.134 µM)	0.0625 (≈ 0.134 µM)	> 64	0.25 (≈ 0.537 µM)	0.0625 (≈ 0.134 µM)	0.25 (≈ 0.537 µM)	0.25 (≈ 0.537 µM)	0.0156 (≈ 0.0335 µM)
Cc1ccccc1CN(CC(O)(Cn1cncn1)c1ccc(F)cc1F)C(C)C (stereo unspecified)	0.0156 (≈ 0.039 µM)	0.25 (≈ 0.624 µM)	> 64	0.25 (≈ 0.624 µM)	0.0625 (≈ 0.156 µM)	0.25 (≈ 0.624 µM)	0.25 (≈ 0.624 µM)	0.0625 (≈ 0.156 µM)
CCc1ccc(CN(CC(O)(Cn2cncn2)c2ccc(F)cc2F)C(C)C)cc1 (stereo unspecified)	0.0625 (≈ 0.151 µM)	1 (≈ 2.41 µM)	> 64	1 (≈ 2.41 µM)	0.25 (≈ 0.603 µM)	1 (≈ 2.41 µM)	1 (≈ 2.41 µM)	1 (≈ 2.41 µM)
